The target of assay [1] is Histone acetyltransferase KAT5 (Homo sapiens) (UniProt Q92993). Briefly: Inhibition of Tip60-mediated histone H3 acetylation in human HeLa nuclear extracts at 50 uM after 15 mins by ELISA. In outline: (§1)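 HeLa nuclear extract (Dignam method) at 2.5 µg/mL final protein as enzyme source. Biotinylated H3 (aa 1–21) or H4 (aa 2–24) peptide immobilized on streptavidin. Reaction run 15 min in 50 mM HEPES pH 7.4, 0.01% Triton X-100, 0.1 mM EDTA, BSA, 1 mM DTT. Anti-acetyl-lysine ELISA readout. Triplicates, normalized to no-inhibitor and no-enzyme controls.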
Sequence of Histone acetyltransferase KAT5 (Homo sapiens) (Q92993 whole entry, looked up, the tested form may be a part): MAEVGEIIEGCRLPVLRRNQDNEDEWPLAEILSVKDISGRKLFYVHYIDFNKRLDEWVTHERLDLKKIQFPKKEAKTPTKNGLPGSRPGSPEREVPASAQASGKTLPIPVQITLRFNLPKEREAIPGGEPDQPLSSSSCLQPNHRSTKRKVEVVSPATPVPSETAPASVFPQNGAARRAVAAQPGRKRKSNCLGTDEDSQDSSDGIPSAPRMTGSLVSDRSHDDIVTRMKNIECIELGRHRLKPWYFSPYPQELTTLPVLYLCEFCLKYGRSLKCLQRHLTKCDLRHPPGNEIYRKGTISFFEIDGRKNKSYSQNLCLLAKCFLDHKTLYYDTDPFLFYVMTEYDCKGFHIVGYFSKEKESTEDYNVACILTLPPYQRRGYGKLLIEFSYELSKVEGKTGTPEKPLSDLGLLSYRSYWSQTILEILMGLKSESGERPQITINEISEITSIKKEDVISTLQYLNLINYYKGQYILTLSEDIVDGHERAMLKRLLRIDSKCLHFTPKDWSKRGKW
(In an ELISA, binding on a coated surface is turned into a signal by an enzyme label.)

The target is the same in assay [2]. Description: Inhibition of His-tagged human recombinant Tip60 expressed in Escherichia coli BL21(DE3) cells using [14C][…] and histone H4 as substrate at 200 uM after 5 mins by scintillation counting. In outline: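 Single-point screen at 200 µM inhibitor: 100 nM Tip60, 10 µM [14C]Ac-CoA, 100 µM H4-20 peptide in 50 mM HEPES pH 8.0, 0.1 mM EDTA, BSA, 1 mM DTT, 0.1% Triton X-100, 2% DMSO. Components equilibrated 5 min at 30 °C before enzyme start. Products spotted on P81 paper, washed with bicarbonate, counted by scintillation. No-enzyme background subtracted.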

Assay [3] has the same target. Description: Inhibition of Tip60-mediated histone H3 acetylation in human HeLa nuclear extracts at 200 uM after 15 mins by ELISA. In outline: as §1
Assay [4] concerns the target Histone acetyltransferase p300 (Homo sapiens) (UniProt Q09472). Description: Inhibition of human recombinant His-tagged p300 HAT domain expressed in Escherichia coli BL21(DE3) cells using [14C][…] and histone H4 as substrate at 200 uM after 5 mins by scintillation counting. In outline: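 Single-point screen at 200 µM inhibitor: 5 nM p300, 10 µM [14C]Ac-CoA, 100 µM H4-20 peptide in 50 mM HEPES pH 8.0, EDTA, BSA, DTT, Triton X-100, 2% DMSO, 30 °C. Enzyme-initiated after 5 min equilibration. Radioactivity on P81 paper counted. No-enzyme background subtracted.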

Assay [5] concerns the target Histone acetyltransferase KAT5 (Homo sapiens) (UniProt Q92993). Briefly: Inhibition of Tip60-mediated histone H4 acetylation in human HeLa nuclear extracts at 200 uM after 15 mins by ELISA. The gist of the method:
as §1

In assay [6] the target is Histone acetyltransferase KAT2B (Homo sapiens) (UniProt Q92831). Briefly: Inhibition of human recombinant His-tagged PCAF HAT domain expressed in Escherichia coli BL21(DE3) cells using [14C][…] and histone H3 as substrate at 200 uM after 5 mins by scintillation counting.
Sequence of Histone acetyltransferase KAT2B (Homo sapiens) (Q92831 whole entry, looked up, the tested form may be a part): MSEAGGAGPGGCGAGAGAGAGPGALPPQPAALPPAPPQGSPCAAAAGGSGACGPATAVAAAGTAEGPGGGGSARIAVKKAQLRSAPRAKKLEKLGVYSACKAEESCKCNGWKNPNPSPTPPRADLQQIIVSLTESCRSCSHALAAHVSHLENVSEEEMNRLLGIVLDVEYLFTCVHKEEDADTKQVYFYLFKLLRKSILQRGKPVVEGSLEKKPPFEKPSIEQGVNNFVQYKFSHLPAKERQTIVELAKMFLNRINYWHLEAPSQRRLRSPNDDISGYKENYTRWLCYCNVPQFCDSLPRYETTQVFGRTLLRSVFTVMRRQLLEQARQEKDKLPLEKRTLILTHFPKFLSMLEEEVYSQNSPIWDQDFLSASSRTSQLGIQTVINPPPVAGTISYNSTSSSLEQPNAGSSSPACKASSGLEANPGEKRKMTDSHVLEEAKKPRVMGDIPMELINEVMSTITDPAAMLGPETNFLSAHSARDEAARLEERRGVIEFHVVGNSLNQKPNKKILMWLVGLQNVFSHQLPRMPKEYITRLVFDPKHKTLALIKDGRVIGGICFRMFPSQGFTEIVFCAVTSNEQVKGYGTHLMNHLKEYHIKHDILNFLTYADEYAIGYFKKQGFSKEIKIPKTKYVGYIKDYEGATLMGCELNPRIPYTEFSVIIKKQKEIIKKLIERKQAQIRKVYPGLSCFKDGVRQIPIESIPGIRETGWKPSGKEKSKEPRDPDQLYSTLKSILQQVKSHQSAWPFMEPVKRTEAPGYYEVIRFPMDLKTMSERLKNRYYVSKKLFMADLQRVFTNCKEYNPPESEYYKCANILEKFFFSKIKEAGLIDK
Assay [7] deals with Histone acetyltransferase KAT5 (Homo sapiens) (UniProt Q92993). Description: Inhibition of Tip60-mediated histone H4 acetylation in human HeLa nuclear extracts at 50 uM after 15 mins by ELISA. The gist of the method:
as §1

Assay [8] addresses Histone acetyltransferase p300 (Homo sapiens) (UniProt Q09472). Description: Inhibition of human recombinant His-tagged p300 HAT domain expressed in Escherichia coli BL21(DE3) cells using [14C][…] and histone H4 as substrate at >200 uM after 5 mins by scintillation counting.
Assay [9] deals with Histone acetyltransferase KAT5 (Rattus norvegicus) (UniProt Q99MK2). Description: Inhibition of Tip60-mediated histone H3 acetylation in rat brain extracts at 30 uM after 15 mins by ELISA. The assay is classed as tissue-based. In outline:
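Rat brain-region nuclear extracts (Dignam method) at 40 µg/mL final protein. Inhibitor at 30 µM. Histone peptide immobilized via streptavidin, 15 min reaction in HEPES pH 7.4 buffer, anti-acetyl-lysine ELISA. Triplicates for each of two animals. Blank values subtracted.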

Assay [10] deals with Histone acetyltransferase KAT2B (Homo sapiens) (UniProt Q92831). Briefly: Inhibition of human recombinant His-tagged PCAF HAT domain expressed in Escherichia coli BL21(DE3) cells using [14C][…] and histone H3 as substrate at >200 uM after 3.5 mins by scintillation counting.
For assay [11], the target named is Histone acetyltransferase KAT5 (Homo sapiens) (UniProt Q92993).
The target of assay [12] is T1, Histone acetyltransferase KAT8 (Homo sapiens, UniProt Q9H7Z6).
T1 sequence (Q9H7Z6 whole entry): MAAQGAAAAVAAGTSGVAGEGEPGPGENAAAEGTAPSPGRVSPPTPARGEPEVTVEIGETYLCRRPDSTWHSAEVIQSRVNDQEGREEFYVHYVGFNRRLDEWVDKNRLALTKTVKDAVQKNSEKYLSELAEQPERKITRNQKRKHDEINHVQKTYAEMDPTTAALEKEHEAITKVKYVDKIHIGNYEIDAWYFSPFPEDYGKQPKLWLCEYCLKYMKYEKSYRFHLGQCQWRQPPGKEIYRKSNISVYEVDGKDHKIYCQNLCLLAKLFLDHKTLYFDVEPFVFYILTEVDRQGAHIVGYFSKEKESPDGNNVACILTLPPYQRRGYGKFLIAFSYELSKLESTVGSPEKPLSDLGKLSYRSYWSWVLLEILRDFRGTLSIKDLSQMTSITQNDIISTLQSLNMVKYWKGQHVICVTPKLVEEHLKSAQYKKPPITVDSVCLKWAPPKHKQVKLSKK
Description: Inhibition of human MOF expressed in Escherichia coli BL21(DE3) cells using [14C]AC-CoA and histone H4 as substrate after 5 mins by scintillation counting.

Assay [13] deals with Histone acetyltransferase KAT5 (Homo sapiens) (UniProt Q92993). This is another data set of the same source.
Assay [14] has as its target Histone acetyltransferase KAT5 (Rattus norvegicus) (UniProt Q99MK2). Description: Inhibition of Tip60-mediated histone H3 acetylation in rat brain extracts at 30 uM after 15 mins by ELISA.

Structures are written as SMILES. Activity calls are given as the source filed them. No cut-off for these calls is given here.

Experimental findings from ChEMBL document CHEMBL1933039, “6-alkylsalicylates are selective Tip60 inhibitors and target the acetyl-CoA binding site” (Eur J Med Chem, 2012) are described below.

Sequence of Histone acetyltransferase p300 (Homo sapiens) (Q09472 whole entry, the tested form may be a part): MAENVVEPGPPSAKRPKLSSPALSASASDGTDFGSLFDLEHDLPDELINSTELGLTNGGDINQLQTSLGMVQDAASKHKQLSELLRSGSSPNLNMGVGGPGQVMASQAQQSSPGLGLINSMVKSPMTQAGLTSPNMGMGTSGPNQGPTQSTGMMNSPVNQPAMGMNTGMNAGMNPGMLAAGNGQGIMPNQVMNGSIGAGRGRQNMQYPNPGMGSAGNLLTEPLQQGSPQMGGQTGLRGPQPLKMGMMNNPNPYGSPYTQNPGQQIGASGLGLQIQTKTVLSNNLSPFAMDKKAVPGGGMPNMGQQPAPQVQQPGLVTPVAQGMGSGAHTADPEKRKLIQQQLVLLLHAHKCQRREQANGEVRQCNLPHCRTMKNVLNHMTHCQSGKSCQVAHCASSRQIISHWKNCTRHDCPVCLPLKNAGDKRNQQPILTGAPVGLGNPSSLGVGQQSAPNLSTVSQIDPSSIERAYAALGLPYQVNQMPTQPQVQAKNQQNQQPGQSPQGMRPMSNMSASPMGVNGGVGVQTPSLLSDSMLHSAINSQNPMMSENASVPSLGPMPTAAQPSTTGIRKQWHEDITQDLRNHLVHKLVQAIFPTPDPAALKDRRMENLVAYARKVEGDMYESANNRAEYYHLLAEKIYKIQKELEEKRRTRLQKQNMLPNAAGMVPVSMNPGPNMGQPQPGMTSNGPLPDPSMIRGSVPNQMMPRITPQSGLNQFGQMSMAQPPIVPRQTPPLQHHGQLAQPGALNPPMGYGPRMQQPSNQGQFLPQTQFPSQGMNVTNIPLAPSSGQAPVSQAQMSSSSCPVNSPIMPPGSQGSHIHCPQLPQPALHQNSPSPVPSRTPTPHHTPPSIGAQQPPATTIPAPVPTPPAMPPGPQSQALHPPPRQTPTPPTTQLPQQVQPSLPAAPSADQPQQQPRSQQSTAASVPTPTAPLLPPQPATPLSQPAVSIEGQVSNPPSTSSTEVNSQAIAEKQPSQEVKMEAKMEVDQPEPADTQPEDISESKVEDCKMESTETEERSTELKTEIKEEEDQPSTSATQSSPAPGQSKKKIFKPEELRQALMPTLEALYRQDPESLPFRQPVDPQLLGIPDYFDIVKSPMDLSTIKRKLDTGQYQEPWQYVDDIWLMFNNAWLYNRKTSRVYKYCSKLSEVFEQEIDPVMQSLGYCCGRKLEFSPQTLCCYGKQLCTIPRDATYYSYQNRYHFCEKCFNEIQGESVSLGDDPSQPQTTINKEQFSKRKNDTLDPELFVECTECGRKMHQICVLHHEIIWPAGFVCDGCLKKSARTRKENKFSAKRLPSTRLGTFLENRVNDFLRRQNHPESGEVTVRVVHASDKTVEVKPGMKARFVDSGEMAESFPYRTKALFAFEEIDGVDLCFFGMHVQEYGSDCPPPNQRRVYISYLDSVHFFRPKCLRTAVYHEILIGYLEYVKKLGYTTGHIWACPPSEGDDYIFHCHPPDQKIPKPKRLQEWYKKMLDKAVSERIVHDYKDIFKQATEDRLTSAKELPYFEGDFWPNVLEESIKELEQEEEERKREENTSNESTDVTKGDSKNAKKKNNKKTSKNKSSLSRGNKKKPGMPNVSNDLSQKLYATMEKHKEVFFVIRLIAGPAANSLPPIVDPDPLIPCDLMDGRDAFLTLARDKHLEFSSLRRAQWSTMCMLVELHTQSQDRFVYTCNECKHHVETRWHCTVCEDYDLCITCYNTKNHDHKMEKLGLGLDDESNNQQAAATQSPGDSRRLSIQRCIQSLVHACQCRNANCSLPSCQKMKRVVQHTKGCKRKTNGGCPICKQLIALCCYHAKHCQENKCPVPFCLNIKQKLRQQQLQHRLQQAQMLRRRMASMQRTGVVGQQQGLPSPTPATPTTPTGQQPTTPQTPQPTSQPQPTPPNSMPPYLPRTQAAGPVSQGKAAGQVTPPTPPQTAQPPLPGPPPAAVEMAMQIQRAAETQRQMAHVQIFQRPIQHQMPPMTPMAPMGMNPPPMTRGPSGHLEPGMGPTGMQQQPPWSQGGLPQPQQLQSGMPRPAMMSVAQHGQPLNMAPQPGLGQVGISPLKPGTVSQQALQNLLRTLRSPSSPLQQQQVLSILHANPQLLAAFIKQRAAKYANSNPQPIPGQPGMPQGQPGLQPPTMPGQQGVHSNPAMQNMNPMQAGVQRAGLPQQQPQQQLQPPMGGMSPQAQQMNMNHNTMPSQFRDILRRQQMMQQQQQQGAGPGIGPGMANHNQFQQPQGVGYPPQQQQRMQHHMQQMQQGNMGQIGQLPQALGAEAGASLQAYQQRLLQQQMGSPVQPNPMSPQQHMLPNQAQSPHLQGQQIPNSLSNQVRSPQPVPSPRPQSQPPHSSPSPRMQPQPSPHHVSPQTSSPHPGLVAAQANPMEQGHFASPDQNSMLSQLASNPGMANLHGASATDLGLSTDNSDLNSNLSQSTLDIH
Sequence of Histone acetyltransferase KAT5 (Rattus norvegicus) (Q99MK2 whole entry): as the sequence (Q92993 whole entry, looked up, the tested form may be a part) above, with A175S counted along it

As to `CCCCCCCc1ccc(CCc2cc(O)cc(O)c2C(=O)O)cc1`, in assay [1], the inhibition entry is “Active”.
In the case of `CC(C)CCCC(C)CCOc1ccc(CCc2cccc(O)c2C(=O)O)cc1` (stereo unspecified), the inhibition in assay [2] was greater than 76%; in [3], greater than 50%; in [4] it was less than 35%; in assay [5], greater than 50%; in [6], less than 35%. Besides, in assay [1], the inhibition result is “Active”.
In the case of `CCCCCCCCCCCCCC#Cc1ccccc1C(=O)OC`, the inhibition in assay [3] and in assay [5] was greater than 50% each time.
Take `CCCCCOc1ccc(CCc2cccc(O)c2C(=O)O)cc1`: the inhibition in assay [3] and in assay [5] was greater than 50% throughout. For the same compound, the inhibition entry in [7] was “Active”.
As for `CCCCCCCCCCCCCCOc1ccc(CCc2cccc(O)c2C(=O)O)cc1`, the inhibition in [3] and in assay [5] was greater than 50% each time. Also, the inhibition result in assay [7] was “Active”.
In the case of `CCCCCCCOc1ccc(CCc2cccc(O)c2C(=O)O)cc1C(C)=O`, the inhibition in assay [3] and in assay [5] was greater than 50% each time. Moreover, in assay [1], the inhibition entry was “Active”.
On to `CCCCCCCc1ccc(CCc2cccc(O)c2C(=O)O)cc1`, for which the inhibition was 30% in assay [8]; 88% in [2]; greater than 50% in [3]; less than 35% in [4]; greater than 50% in assay [5]; 3% in assay [10]. Further, in assay [6], the inhibition is less than 35%. Moreover, the inhibition entry in [9], in assay [1] and in assay [14] was “Active” each time. Further, the Kii in assay [11] was found to be 78 µM; in [13], 572 µM. Further, in assay [12], the IC50 turned out to be 47 µM.
In the case of `CCCCCOc1ccc(CCc2cccc(O)c2C(=O)O)cc1C(C)O` (stereo unspecified), the inhibition result in assay [2] is “Active”.
With `CCCCCCCCCCCCCCCc1cc(O)cc(O)c1C(=O)O`, the inhibition in assay [2] is greater than 76%; in assay [3] it was greater than 50%; in assay [4], less than 35%; in [5], greater than 50%; in [6], less than 35%. Moreover, the inhibition result in [1] is “Active”.
`CCCCCCCCCCc1cc(O)cc(O)c1C(=O)O`: the inhibition in assay [2] is greater than 76%; in assay [3] it was greater than 50%; in [4] it was less than 35%; in assay [5] it was greater than 50%; in [6], less than 35%.
As to `CCCCCOc1ccc(CCc2cccc(O)c2C(=O)O)cc1C(C)=O`, the inhibition in assay [2] was greater than 76%; in assay [3], greater than 50%; in assay [4] it was less than 35%; in assay [5] it was greater than 50%; in assay [6], less than 35%.
On to `CCCCCCCCCCCCCCCc1ccccc1C(=O)O`, for which the inhibition in [3] and in assay [5] was greater than 50% throughout.
Take `C=CC/C=C\C/C=C\CCCCCCCc1cccc(O)c1C(=O)O`: the inhibition in [8] is 40%; in assay [2], greater than 76%; in assay [3], greater than 50%; in assay [4], less than 20%; in assay [5] it was greater than 50%; in assay [6] it was less than 20%. The inhibition result in [9], in [7], in assay [1] and in assay [14] was “Active” throughout.
For the compound `COCCOc1ccc(CCc2cccc(O)c2C(=O)O)cc1`, in assay [2], the inhibition result was “Active”.
For `CCCCCCCCCCc1cccc(O)c1C(=O)O`, the inhibition is greater than 76% in assay [2]; greater than 50% in assay [3]; less than 35% in [4]; greater than 50% in [5]; less than 35% in assay [6]. For the same compound, the inhibition entry in [7] and in assay [1] was “Active” throughout.
On to `CCCCCOc1ccc(/C=C\c2cccc(O)c2C(=O)O)cc1`, for which the inhibition in assay [3] and in assay [5] was greater than 50% in each case. In addition, in assay [7], the inhibition entry is “Active”.

In general, inhibition refers to the relative decrease from the control value, in per cent. As a reminder, the IC50 is the concentration that inhibits the measured activity by half. A lower IC50 goes with greater potency.
